Test results: ChEMBL document CHEMBL1122328, “Hypolipidemic activity of phthalimide derivatives. 2. N-phenylphthalimide and derivatives” (1983)

Tests used:
Type in all cases: functional
[1] = test system: Mus musculus; test: Effect on cholesterol from CF1 male mice after 16 days at a dose of 20 (mg/kg/day)
Summary of the method: (§1)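 CF1 male mice dosed ip for 16 days at 10–60 (mg/kg)/day; liver taken and 10% homogenate made in 0.25 M sucrose + 0.001 M EDTA; aliquot extracted by Folch and Bligh–Dyer methods, mg lipid weighed, cholesterol measured by Liebermann–Burchard method; n = 6; % of 1% CMC control.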

[2] = test system: Mus musculus; test: Effect on Serum triglceride levels on CF1 male mice at a dose of 25 (mg/kg)/day after 14 days
Summary of the method: (§2)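 CF1 male mice (~25 g), drug suspended in 1% carboxymethylcellulose in water, given ip daily for 16 days; n = 6; vehicle control. Tail-vein blood on days 9 and 16, serum cholesterol by modified Liebermann–Burchard reaction; day-14 serum triglyceride by commercial kit; expressed as % control.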

[3] = test system: Mus musculus; test: Effect on mg of lipid from CF1 male mice after 16 days at a dose of 20 (mg/kg/day); summary of the method: as §1
[4] = test system: Rattus norvegicus; test: Effect on very low density neutral lipids Holtzman rats after 14 days administration
Summary of the method: (§3)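 Holtzman male rats (~400 g) received drug at 20 (mg/kg)/day for 14 days. On day 14, blood was collected from the abdominal aorta and serum was separated by centrifugation at 3500 rpm. Lipid content of the lipoprotein fractions was then determined.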

[5] = test system: Mus musculus; test: In vitro effect on CF1 male mouse on acyltransferase after 16 days at a dose of 20 (mg/kg)/day
Summary of the method: (§4)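 In vivo enzyme study. CF₁ male mice were dosed ip for 16 days in 1% CMC, and liver was homogenised to 10% in 0.25 M sucrose with 0.001 M EDTA. Enzymes assayed: acetyl-CoA synthetase as hydroxamate at 540 nm after 30 min at 37 °C; HMG CoA reductase with [1-¹⁴C]acetate in 9000g supernatant for 60 min at 37 °C; fatty acid synthetase with [2-¹⁴C]malonyl-CoA; acyltransferase with [³H]glycerol 3-phosphate and microsomes for 10 min; phosphatidate phosphohydrolase as released phosphate at 820 nm after 30 min. N = 6; reported as % control.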

[6] = test system: Mus musculus; test: Effect on Serum triglceride levels on CF1 male mice at a dose of 20 (mg/kg)/day after 14 days; summary of the method: as §2
[7] = test system: Mus musculus; test: Effect on Serum cholesterol levels on CF1 male mice at a dose of 100 (mg/kg)/day after 9 days; summary of the method: as §2
[8] = test system: Rattus norvegicus; test: Effect on very low density Protein Holtzman rats after 14 days administration; summary of the method: as §3
[9] = test system: Mus musculus; test: Effect on neutral lipids from CF1 male mice after 16 days at a dose of 10 (mg/kg/day)
Summary of the method: (§5)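 Dosing was ip in CF₁ male mice (~25 g) for 16 days, with compound suspended in 1% carboxymethylcellulose. Liver was then taken and homogenised to 10% in 0.25 M sucrose with 0.001 M EDTA. Lipid was extracted from a 2 mL aliquot by the Folch and Bligh–Dyer methods and total mg of lipid was weighed. Cholesterol (Liebermann–Burchard), triglycerides (kit), neutral lipids and phospholipids were then measured; N = 6; reported as % of vehicle control.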

[10] = test system: Mus musculus; test: Effect on triglycerides from CF1 male mice after 16 days at a dose of 20 (mg/kg/day); summary of the method: as §5
[11] = species on record: Mus musculus; test: In vitro effect on CF1 male mouse on HMGCoA reductase
[12] = test system: Rattus norvegicus; test: Effect on Serum cholesterol levels on Holtzman rats at a dose of 20 (mg/kg)/day after 16 days
Summary of the method: (§6)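 Holtzman male rats (~200 g) dosed orally by intubation needle daily for 16 days, drug suspended in 1% carboxymethylcellulose; n = 6; vehicle control. Tail-vein serum cholesterol on days 9 and 16 by modified Liebermann–Burchard reaction; day-14 serum triglyceride by commercial kit; % control.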

[13] = test system: Rattus norvegicus; test: Effect on Serum cholesterol levels on Holtzman rats at a dose of 10 (mg/kg)/day after 9 days; summary of the method: as §6
[14] = test system: Mus musculus; test: Effect on mg of lipid from CF1 male mice after 16 days at a dose of 40 (mg/kg/day); summary of the method: as §1
[15] = test system: Mus musculus; test: In vitro effect on CF1 male mouse on Ac-CoA synthetase after 16 days at a dose of 40 (mg/kg)/day; summary of the method: as §4
[16] = test system: Mus musculus; test: Effect on Serum cholesterol levels on CF1 male mice at a dose of 12.5 (mg/kg)/day after 16 days; summary of the method: as §2
[17] = species on record: Mus musculus; test: In vitro effect on CF1 male mouse on acyltransferase
[18] = test system: Mus musculus; test: Effect on Serum triglyceride levels on CF1 male mice at a dose of 20 (mg/kg)/day after 14 days; summary of the method: as §2
[19] = test system: Rattus norvegicus; test: Effect on Serum triglceride levels on Holtzman rats at a dose of 10 (mg/kg)/day after 14 days; summary of the method: as §6
[20] = test system: Mus musculus; test: Effect on Serum cholesterol levels on CF1 male mice at a dose of 20 (mg/kg)/day after 9 days; summary of the method: as §2
[21] = test system: Mus musculus; test: Effect on phospholipids from CF1 male mice after 16 days at a dose of 10 (mg/kg/day); summary of the method: as §5
[22] = test system: Mus musculus; test: Effect on phospholipids from CF1 male mice after 16 days at a dose of 60 (mg/kg/day); summary of the method: as §5
[23] = species on record: Mus musculus; test: In vitro effect on CF1 male mouse on Citrate lyase
Summary of the method: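 In vitro test on 10% CF₁ male mouse liver homogenate (0.25 M sucrose, 0.001 M EDTA) with 2.5 μmol test drug. Assays: acetyl-CoA synthetase and citrate lyase as hydroxamate at 540 nm, 30 min, 37 °C; citrate exchange from [¹⁴C]citrate-loaded mitochondria after 10 min with drug; side-chain oxidation by ¹⁴CO₂ from [26-¹⁴C]cholesterol, 18 h, 37 °C; acetyl-CoA carboxylase by [¹⁴C]bicarbonate fixation after 30 min polymerization then 30 min at 37 °C.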

[24] = test system: Rattus norvegicus; test: Effect on high density Phospholipids Holtzman rats after 14 days administration
Summary of the method: (§7)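 Holtzman male rats (~400 g) given drug at 20 (mg/kg)/day for 14 days; on day 14 blood taken from the abdominal aorta and serum separated by centrifugation at 3500 rpm; lipid and protein content of the lipoprotein fractions measured.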

[25] = test system: Rattus norvegicus; test: Effect on Chylomicrons of Protein Holtzman rats after 14 days administration; summary of the method: as §7
[26] = test system: Mus musculus; test: Effect on Serum cholesterol levels on CF1 male mice at a dose of 25 (mg/kg)/day after 16 days; summary of the method: as §2
[27] = test system: Mus musculus; test: Effect on triglycerides from CF1 male mice after 16 days at a dose of 10 (mg/kg/day); summary of the method: as §5
[28] = test system: Mus musculus; test: Effect on neutral lipids from CF1 male mice after 16 days at a dose of 40 (mg/kg/day); summary of the method: as §5
[29] = test system: Rattus norvegicus; test: Effect on Chylomicrons of Triglycerides Holtzman rats after 14 days administration; summary of the method: as §7
[30] = test system: Rattus norvegicus; test: Effect on low density Protein Holtzman rats after 14 days administration; summary of the method: as §7
[31] = test system: Mus musculus; test: Effect on Serum triglceride levels on CF1 male mice at a dose of 50 (mg/kg)/day after 14 days; summary of the method: as §2
[32] = test system: Rattus norvegicus; test: Effect on Chylomicrons of neutral lipids Holtzman rats after 14 days administration; summary of the method: as §7
[33] = test system: Mus musculus; test: Effect on Serum cholesterol levels on CF1 male mice at a dose of 25 (mg/kg)/day after 9 days; summary of the method: as §2
[34] = test system: Mus musculus; test: Effect on phospholipids from CF1 male mice after 16 days at a dose of 20 (mg/kg/day); summary of the method: as §5
[35] = test system: Rattus norvegicus; test: Effect on Serum triglceride levels on Holtzman rats at a dose of 30 (mg/kg)/day after 14 days; summary of the method: as §6
[36] = test system: Rattus norvegicus; test: Effect on Chylomicrons of Phospholipids Holtzman rats after 14 days administration; summary of the method: as §7

## CC(=O)c1ccccc1N1C(=O)c2ccccc2C1=O
[1]
  Control: 73%
[2]
  Control: 61%
[3]
  Control: 85%
[4]
  Control: 81%
[5]
  Control: 41%
[6]
  Control: 56%
[7]
  Control: 42%
[8]
  Control: 66%
[9]
  Control: 36%
[10]
  Control: 91%
[11]
  Control: 91%
[12]
  Control: 56%
[13]
  Control: 66%
[14]
  Control: 80%
[15]
  Control: 59%
[16]
  Control: 43%
[17]
  Control: 54%
[18]
  Control: 56%
[19]
  Control: 76%
[20]
  Control: 89%
[21]
  Control: 90%
[22]
  Control: 86%
[23]
  Control: 62%
[24]
  Control: 446%
[25]
  Control: 91%
[26]
  Control: 38%
[27]
  Control: 46%
[28]
  Control: 62%
[29]
  Control: 41%
[30]
  Control: 95%
[31]
  Control: 53%
[32]
  Control: 50%
[33]
  Control: 74%
[34]
  Control: 163%
[35]
  Control: 75%
[36]
  Control: 171%
